Entries after “also recorded” stand apart in the source; their conditions may differ.
Assays:
NMT1 = molecular target: T1, NMT1 (Homo sapiens, UniProt P30419); experiment: Fluorescence-based NMT1 enzymatic activity assay; format: biochemical
T1 sequence (P30419 109-496): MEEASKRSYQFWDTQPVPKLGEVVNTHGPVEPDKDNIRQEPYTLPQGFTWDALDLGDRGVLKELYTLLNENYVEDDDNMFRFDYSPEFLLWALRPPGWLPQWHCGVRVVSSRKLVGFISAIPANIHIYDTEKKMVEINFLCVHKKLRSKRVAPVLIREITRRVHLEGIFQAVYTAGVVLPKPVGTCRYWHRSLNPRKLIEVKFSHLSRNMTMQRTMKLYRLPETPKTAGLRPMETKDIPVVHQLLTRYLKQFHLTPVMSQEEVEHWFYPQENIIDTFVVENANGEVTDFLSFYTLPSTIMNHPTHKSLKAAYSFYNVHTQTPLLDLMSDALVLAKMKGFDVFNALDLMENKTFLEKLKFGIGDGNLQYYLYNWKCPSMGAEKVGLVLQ

Src myristoylation [1] = experiment: Src myristoylation by Click chemistry in PC-3 cells; format: cell-based; settings: endogenous Src kinase, myristic acid-azide 60 µM
SYF1-Src(Y529F) cells = experiment: Soft agar colony formation assay; format: cell-based, mouse
PC-3 cells [2] = experiment: Wound-healing; format: cell-based; settings: PC-3, 15 µM B13
Method in brief: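 PC-3 cells (8×10^5 per well) were grown 24 h to 95% confluence, then scratched with a 1 mL pipette tip. Wells were washed to remove floating cells and refed with fresh medium containing 15 µM test compound. The wound space was imaged daily.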

LNCaP cells = experiment: Cell proliferation; format: cell-based; settings: B13 for 5 d
Method in brief: (§1)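 Cells seeded at 3000–5000/well, exposed to a range of test-compound concentrations for 5 d. Medium swapped for 100 µL phenol-red-free medium, 10 µL of 12 mM MTT stock added, 37 °C 4 h; stopped with 100 µL 10% SDS in 0.01 M HCl, further 4 h at 37 °C; absorbance at 570 nm. Mean ± SEM of n=6 wells, two-sided Student's t test.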

acid ceramidase = settings: cited from earlier work
22Rv1 cells [3] = experiment: Transwell invasion assay; format: cell-based; settings: 22Rv1, 15 µM B13
Method in brief: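 22Rv1 cells at about 80% confluence were serum-starved for 24 h, then seeded in Transwell inserts. The top well held medium with 15 µM test compound or DMSO, and the receiver well held 10% FBS. After 48 h, cells were fixed with 3.7% formaldehyde (2 min) then methanol (20 min). Staining was 0.1% crystal violet for 15 min in the dark at room temperature. Non-migrated cells were swabbed off, and migrated cells were imaged and counted.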

293T cells = experiment: Cell proliferation; format: cell-based
DU145 cells [4] = experiment: Immunoblotting of cell cycle proteins; format: cell-based
Method in brief: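 DU145 cells were treated with or without different concentrations of test compound. Lysates were immunoblotted for CDK2, CDK6, cyclin D1, p27 and tubulin.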

22Rv1 cells [5] = experiment: Cell proliferation; format: cell-based; settings: 22Rv1, B13 for 5 d
Method in brief: as §1

PC-3 cells [6] = experiment: Immunoblotting of cell cycle proteins; format: cell-based
PC-3 cells [7] = experiment: Cell proliferation; format: cell-based; settings: PC-3, B13 for 5 d
Method in brief: as §1

[8] = system: de novo synthesized Src kinase; experiment: 293T cells expressing doxycycline inducible Src; format: cell-based
Method in brief: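 293T-rtTA cells carrying lentiviral TRE/Src(Y529F) in DMEM with 10% FBS; Src induced with or without doxycycline 1 µg/mL plus 0 (DMSO), 15 or 30 µM test compound for 24 h. Lysed in TNE buffer (pH 7.4, protease/phosphatase inhibitors), needle-homogenised, spun 14,000 rpm 10 min (supernatant = cytosol); pellet extracted with 60 mM β-octylglucoside on ice 30 min, spun 14,000 rpm 20 min 4°C (total membrane). Immunoblot: […] antibody, caveolin-1/GAPDH markers.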

pSrc(Y416), pFAK, pAkt = experiment: Immunoblotting of Src signaling in PC-3 total lysates; format: cell-based; settings: PC-3 cells
PNT2 normal cells = experiment: Cell proliferation; format: cell-based
[9] = Toxicity in host mice carrying PC-3 xenografts; format: in vivo, SCID mice
PNT2 cells = experiment: Cell cycle analysis by flow cytometry; format: cell-based
PC-3 xenograft tumors = experiment: PC-3 xenograft tumor growth; format: in vivo, SCID mice; settings: 75 mg/kg i.v. twice a week for 6 weeks
Src myristoylation [10] = experiment: Src myristoylation by Click chemistry in SYF1+Src; format: cell-based, mouse; settings: ectopically expressed Src kinase, SYF1+Src(WT) cells, myristic acid-azide 60 µM
Method in brief: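 Mouse SYF1 (Src−/−Yes−/−Fyn−/−) fibroblasts were lentivirally transduced with wild-type Src and grown in DMEM with 2% fatty-acid-free BSA. They were pretreated with test compound at 0, 1, 5, 15 or 30 µM for 2 h, then given 60 µM myristic acid-azide. M-PER lysates underwent Click labelling with 40 µM alkyne-biotin and CuSO4. Myristoyl-Src (60 kDa) was detected with streptavidin-HRP, and total Src and GAPDH by immunoblot.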

[11] = system: LNCaP, 22Rv1, PC-3, and DU145 cells; experiment: Cell cycle analysis by flow cytometry; format: cell-based; settings: tested prostate cancer cells, B13 for 3 d
Method in brief: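 Cells were grown in ATCC-recommended medium, and after attachment the medium with or without 15 or 30 µM test compound was renewed every 24 h for 3 days. 1 × 10^6 cells were PBS-washed and fixed in 70% ethanol for 1 h at 4 °C. They were stained with propidium iodide/RNase for 30 min in the dark at room temperature. Flow cytometry used 488 nm excitation and 585 nm emission, and G0/G1, S and G2/M percentages were compared with control.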

DU145 cells [12] = experiment: Cell proliferation; format: cell-based; settings: DU145, B13 for 5 d
Method in brief: as §1

## CCCCCCCCCCCCCC(=O)N[C@H](CO)[C@H](O)c1ccc([N+](=O)[O-])cc1 [B13, N-[(1R,2R)-2-hydroxy-1-(hydroxymethyl)-2-(4-nitrophenyl)ethyl]-tetradecanamide]
NMT1
  IC50: 77.6 µM
Src myristoylation [1]
  Src myristoylation (myristoyl-Src level): inhibited Src myristoylation
SYF1-Src(Y529F) cells
  Src(Y529F)-induced colony formation (transformation): the transformation was inhibited
PC-3 cells [2]
  Migration: suppressed
LNCaP cells
  Proliferation: less sensitive
Acid ceramidase
  Inhibition of acid ceramidase: can inhibit acid ceramidase
22Rv1 cells [3]
  Invasion: suppressed invasion
293T cells
  Proliferation: did not affect
DU145 cells [4]
  Expression of CDK2, cyclin D1 and p27: decreased expression of CDK2 and cyclin D1, increased expression of p27
  Expression of CDK6: decreased expression of CDK6
22Rv1 cells [5]
  Proliferation: significantly inhibited proliferation; also recorded: significant inhibition
PC-3 cells [6]
  Expression of CDK2, cyclin D1 and p27: decreased expression of CDK2 and cyclin D1, increased expression of p27
PC-3 cells [7]
  Proliferation: significantly inhibited proliferation; also recorded: significant inhibition
[8]; Dox 1 µg/ml, 15 and 30 µM B13, 24 h
  De novo synthesized Src-induced signaling: suppression of de novo synthesized Src-induced signaling
[8]; doxycycline induced, membrane fraction
  Non-phosphorylated Src kinase [non-pSrc(Y527)] at the cytoplasmic membrane: reduced
pSrc(Y416), pFAK, pAkt
  Src kinase tyrosine phosphorylation [pSrc(Y416)]: inhibited Src kinase tyrosine phosphorylation
  pFAK and pAkt levels: down-regulation of pFAK and pAkt
PNT2 normal cells
  Proliferation: limited effect
[9]; 75 mg/kg i.v. twice a week
  Body weight change: no significant changes
  Organs' weight change: no significant changes
[9]; 75 mg/kg i.v. twice a week for 6 weeks
  Pathological toxicity to major organs (liver, kidney, lung; H&E): no observed pathological toxicity
PNT2 cells
  Cell cycle: did not affect the cell cycle
PC-3 xenograft tumors
  Size and weight of PC-3 xenograft tumors: significantly inhibited the size and weight
Src myristoylation [10]
  Src myristoylation (myristoyl-Src level): inhibited Src myristoylation
[11]
  Cell cycle progression: significantly inhibited
DU145 cells [12]
  Proliferation: significantly inhibited proliferation

## CCCCCCCCCCCCCCN[C@H](CO)[C@H](O)c1ccc([N+](=O)[O-])cc1 [LCL204]
Acid ceramidase
  Inhibition of acid ceramidase relative to B13: higher inhibitory potential than B13
